In ChEMBL document CHEMBL1121966, “(2R*,3S*)-1-[125I]Iodo-2,3-bis(4-hydroxyphenyl)pentane ([125I]iodonorhexestrol) and (2R*,3S*)-1-[77Br]Bromo-2,3-bis(4-hydroxyphenyl)pentane ([77Br]bromonorhexestrol), two gamma-emitting estrogens that show receptor-mediated uptake by target tissues in vivo” (1982):
“And” between values parts separate entries of the source, which are not always exact repeats. Equal entries are not always repeated.

Legend:
[1] = Uterus/blood distribution ratio was measured in immature female rats at 1 hr; type: functional
Summary of the method: (§1)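 Immature (25 day) female Sprague-Dawley rats (ca. 50 g) were dosed iv (jugular or tail vein) in ethanol plus 0.9% NaCl/rat serum (1:1). Doses were 2 μCi of [125I]iodonorhexestrol (≤15 pmol/dose), or 2 μCi each of [77Br]bromonorhexestrol (≤1.25 pmol/dose) and 16α-[125I]iodoestradiol (2 pmol/dose). Rats were killed at 1, 3 or 6 h; blood and tissues were weighed and γ-counted. Thyroid weight assumed 0.005 g/100 g body weight. Mean ± SD.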

[2] = Tissue/blood distribution ratio was measured in immature female rats at 1 hr; type: functional; summary of the method: as §1
[3] = Esophagus/blood distribution ratio was determined in immature female rats at 6 hr; type: functional
Summary of the method: (§2)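 Dual-label study in immature 25-day female Sprague-Dawley rats (ca. 50 g). Each received 2 μCi [77Br]bromo tracer (≤1.25 pmol/dose) and 2 μCi 16α-[125I]iodoestradiol (2 pmol/dose) by tail or jugular vein, in ethanol diluted with saline/rat serum 1:1. Rats were killed at 3 or 6 h; blood and 11 tissues were weighed and counted. Five rats per time point; mean ± SD.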

[4] = Muscle/blood distribution ratio was determined in immature female rats at 3h; type: functional; summary of the method: as §2
[5] = Ovary/blood distribution ratio was determined in immature female rats at 3h; type: functional; summary of the method: as §2
[6] = Uptake ratio was measured with 16-alpha-[125I]-iodo-17-beta-estradiol in immature rats at 6 hr; type: functional
Summary of the method: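 Immature (25 day, ca. 50 g) female Sprague-Dawley rats received iv (jugular or tail vein) 2 μCi each of the 77Br ligand (≤1.25 pmol/dose) and 16α-[125I]iodoestradiol (2 pmol/dose), in ethanol plus 0.9% NaCl/rat serum 1:1. Rats were killed at 3 or 6 h, five per time point. Blood and tissues were weighed and counted. The 77Br/125I ratio was calculated per rat and averaged. Nontarget was the mean of esophagus, spleen, lung and muscle.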

[7] = Liver/blood distribution ratio was determined in immature female rats at 6 hr; type: functional; summary of the method: as §2
[8] = Thyroid/blood distribution ratio was determined in immature female rats at 6 hr; type: functional; summary of the method: as §1
Rattus norvegicus [9] = species on record: Rattus norvegicus; experiment: Percent injected dose per gram blood at 1 hr; type: functional
Summary of the method: (§3)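 Immature (25-day, ca. 50 g) Sprague-Dawley female rats received an iv injection (jugular or tail vein) of HPLC-purified tracer in ethanol plus 0.9% NaCl/rat serum 1:1. Doses were 2 μCi [125I]iodo tracer (≤15 pmol), or 2 μCi [77Br]bromo tracer (≤1.25 pmol) with 2 μCi 16α-[125I]iodoestradiol. Animals were killed at 1 h; blood and tissues were weighed and γ-counted. Blocking: coinjected unlabeled estradiol, 9 μg (iodo) or 18 μg (bromo). Mean ± SD.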

[10] = Muscle/blood distribution ratio was determined in immature female rats at 1 hr; type: functional; summary of the method: as §3
[11] = Liver/blood distribution ratio was determined in immature female rats at 1 hr with unlabeled estradiol; type: functional; summary of the method: as §3
[12] = Thyroid/blood distribution ratio was determined in immature female rats at 3h; type: functional; summary of the method: as §1
Rattus norvegicus [13] = species on record: Rattus norvegicus; experiment: Percent injected dose per gram Uterus at 1 hr; type: functional; summary of the method: as §3
[14] = Lung/blood distribution ratio was determined in immature female rats at 6 hr; type: functional; summary of the method: as §2
[15] = Lung/blood distribution ratio was determined in immature female rats at 1 hr; type: functional; summary of the method: as §3
Rattus norvegicus [16] = species on record: Rattus norvegicus; experiment: Percent injected dose per gram liver at 1 hr; type: functional; summary of the method: as §1
Rattus norvegicus [17] = species on record: Rattus norvegicus; experiment: Percent injected dose per gram kidney at 3h; type: functional; summary of the method: as §2
Rattus norvegicus [18] = species on record: Rattus norvegicus; experiment: Percent injected dose per gram thyroid at 1 hr with unlabeled estradiol; type: functional, Thyroid gland
Summary of the method: (§4)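 Same iv biodistribution in immature female rats, killed at 1 h, with unlabeled estradiol coinjected to block receptor uptake: 9 μg with [125I]iodonorhexestrol (3 rats), 18 μg with the [77Br]bromonorhexestrol/16α-[125I]iodoestradiol pair (5 rats). Tissue and blood radioactivity were counted as % injected dose/g and tissue-to-blood ratio.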

[19] = Liver/blood distribution ratio was determined in immature female rats at 1 hr; type: functional; summary of the method: as §3
[20] = Thyroid/blood distribution ratio was determined in immature female rats at 1 hr with unlabeled estradiol; type: functional; summary of the method: as §4
[21] = Muscle/blood distribution ratio was determined immature female rats at 1 hr with unlabeled estradiol; type: functional; summary of the method: as §3
Rattus norvegicus [22] = species on record: Rattus norvegicus; experiment: Percent injected dose per gram kidney at 6 hr; type: functional; summary of the method: as §2
Rattus norvegicus [23] = species on record: Rattus norvegicus; experiment: Percent injected dose per gram lung at 3h; type: functional; summary of the method: as §1
Rattus norvegicus [24] = species on record: Rattus norvegicus; experiment: % compound injected per gram uterus at 6 hr; type: functional
[25] = Lung/blood distribution ratio was determined in immature female rats at 1 hr with unlabeled estradiol; type: functional; summary of the method: as §3
[26] = Spleen/blood distribution ratio was determined immature female rats at 1 hr; type: functional; summary of the method: as §1
Rattus norvegicus [27] = species on record: Rattus norvegicus; experiment: Percent injected dose per gram Ovaries at 1 hr with unlabeled estradiol; type: functional; summary of the method: as §3
Rattus norvegicus [28] = species on record: Rattus norvegicus; experiment: Percent injected dose per gram Uterus at 1 hr with unlabeled estradiol.; type: functional; summary of the method: as §3
Rattus norvegicus [29] = species on record: Rattus norvegicus; experiment: Percent injected dose per gram Ovaries at 3h; type: functional; summary of the method: as §2
Rattus norvegicus [30] = species on record: Rattus norvegicus; experiment: Percent injected dose per gram esophagus at 1 hr with unlabeled estradiol; type: functional; summary of the method: as §3
Rattus norvegicus [31] = species on record: Rattus norvegicus; experiment: Percent injected dose per gram thyroid at 6 hr; type: functional, Thyroid gland; summary of the method: as §1
Rattus norvegicus [32] = species on record: Rattus norvegicus; experiment: Percent injected dose per gram blood at 3h; type: functional; summary of the method: as §2
[33] = Esophagus/blood distribution ratio was determined in immature female rats at 3h; type: functional; summary of the method: as §2
[34] = Spleen/blood distribution ratio was determined immature female rats at 6 hr; type: functional; summary of the method: as §1
Rattus norvegicus [35] = species on record: Rattus norvegicus; experiment: Percent injected dose per gram spleen at 1 hr; type: functional; summary of the method: as §1
[36] = Muscle/blood distribution ratio was determined in immature female rats at 6 hr; type: functional; summary of the method: as §2
[37] = Tissue/blood distribution ratio was measured in immature female rats at 6 hr; type: functional; summary of the method: as §1
[38] = Liver/blood distribution ratio was determined in immature female rats at 3h; type: functional; summary of the method: as §2
Rattus norvegicus [39] = species on record: Rattus norvegicus; experiment: Percent injected dose per gram esophagus at 3h; type: functional; summary of the method: as §2
Rattus norvegicus [40] = species on record: Rattus norvegicus; experiment: Percent injected dose per gram spleen at 1 hr with unlabeled estradiol; type: functional; summary of the method: as §4
[41] = Uterus/blood distribution ratio was measured in immature female rats at 6 hr; type: functional; summary of the method: as §1
Rattus norvegicus [42] = species on record: Rattus norvegicus; experiment: Percent injected dose per gram kidney at 1 hr; type: functional; summary of the method: as §3
Rattus norvegicus [43] = species on record: Rattus norvegicus; experiment: Percent injected dose per gram Uterus at 3h; type: functional; summary of the method: as §2
[44] = Lung/blood distribution ratio was determined in immature female rats at 3h; type: functional; summary of the method: as §2
[45] = Percent injected dose per gram liver at 6 hr; type: functional; summary of the method: as §1
Rattus norvegicus [46] = species on record: Rattus norvegicus; experiment: Percent injected dose per gram Muscle at 1 hr; type: functional; summary of the method: as §3
Rattus norvegicus [47] = species on record: Rattus norvegicus; experiment: Percent injected dose per gram Muscle at 3h; type: functional; summary of the method: as §2
Rattus norvegicus [48] = species on record: Rattus norvegicus; experiment: Percent injected dose per gram kidney at 1 hr with unlabeled estradiol; type: functional; summary of the method: as §3
Rattus norvegicus [49] = species on record: Rattus norvegicus; experiment: Percent injected dose per gram thyroid at 3h; type: functional, Thyroid gland; summary of the method: as §1
[50] = Spleen/blood distribution ratio was determined immature female rats at 3h; type: functional; summary of the method: as §1
[51] = Ovary/blood distribution ratio was determined in immature female rats at 1 hr with unlabeled estradiol; type: functional; summary of the method: as §3
Rattus norvegicus [52] = species on record: Rattus norvegicus; experiment: Percent injected dose per gram blood at 6 hr; type: functional; summary of the method: as §2
Rattus norvegicus [53] = species on record: Rattus norvegicus; experiment: Percent injected dose per gram spleen at 3h; type: functional; summary of the method: as §1
Rattus norvegicus [54] = species on record: Rattus norvegicus; experiment: Percent injected dose per gram Muscle at 1 hr with unlabeled estradiol; type: functional; summary of the method: as §3
Rattus norvegicus [55] = species on record: Rattus norvegicus; experiment: Percent injected dose per gram blood at 1 hr with unlabeled estradiol; type: functional; summary of the method: as §3
[56] = Tissue/blood distribution ratio was measured in immature female rats at 3h; type: functional; summary of the method: as §1
[57] = Ovary/blood distribution ratio was determined in immature female rats at 1 hr; type: functional; summary of the method: as §3

CC[C@H](c1ccc(O)cc1)[C@@H](CBr)c1ccc(O)cc1
Ratio [1]: 4.49 | Ratio [2]: 1 | Ratio [3]: 0.5 | Ratio [4]: 0.29 | Ratio [5]: 1.23 | Ratio [6]: 0.58 and 0.33% | Ratio [7]: 0.69 | Ratio [8]: 0.13 | Injected dose (Rattus norvegicus [9]): 0.75% | Ratio [10]: 0.48 | Ratio [11]: 1.51 | Ratio [12]: 0.08 | Injected dose (Rattus norvegicus [13]): 3.16% | Ratio [14]: 0.76 | Ratio [15]: 0.6 | Injected dose (Rattus norvegicus [16]): 1.28% | Injected dose (Rattus norvegicus [17]): 0.84% | Injected dose (Rattus norvegicus [18]): 0.25% | Ratio [19]: 1.69 | Ratio [20]: 0.25 | Ratio [21]: 0.31 | Injected dose (Rattus norvegicus [22]): 0.9% | Injected dose (Rattus norvegicus [23]): 0.95% | Injected (Rattus norvegicus [24]): 3.19 | Ratio [25]: 0.82 | Ratio [26]: 0.52 | Injected dose (Rattus norvegicus [27]): 0.72% | Injected dose (Rattus norvegicus [28]): 0.95% | Injected dose (Rattus norvegicus [29]): 1.28% | Injected dose (Rattus norvegicus [30]): 0.56% | Injected dose (Rattus norvegicus [31]): 0.18% | Injected dose (Rattus norvegicus [32]): 1.24% | Ratio [33]: 0.49 | Ratio [34]: 0.55 | Injected dose (Rattus norvegicus [35]): 0.38% | Ratio [36]: 0.26 | Ratio [37]: 1 | Ratio [38]: 0.84 | Injected dose (Rattus norvegicus [39]): 0.61% | Injected dose (Rattus norvegicus [40]): 0.34% | Ratio [41]: 2.51 | Injected dose (Rattus norvegicus [42]): 0.94% | Injected dose (Rattus norvegicus [43]): 3.59% | Ratio [44]: 0.68 | Injected dose [45]: 0.93% | Injected dose (Rattus norvegicus [46]): 0.29% | Injected dose (Rattus norvegicus [47]): 0.37% | Injected dose (Rattus norvegicus [48]): 0.7% | Injected dose (g) (Rattus norvegicus [49]): 0.09% | Ratio [50]: 0.48 | Ratio [51]: 0.74 | Injected dose (Rattus norvegicus [52]): 1.36% | Injected dose (Rattus norvegicus [53]): 0.6% | Injected dose (Rattus norvegicus [54]): 0.3% | Injected dose (Rattus norvegicus [55]): 0.98% | Ratio [56]: 1 | Ratio [57]: 1.98
